The values below come from ChEMBL document CHEMBL3112518, “Design, synthesis and anticancer activity evaluation of novel C14 heterocycle substituted epi-triptolide” (Eur J Med Chem, 2014).

In one assay the test system is SK-OV-3. In words: Cytotoxicity against human SKOV3 cells after 72 hrs by sulforhodamine B assay. The format is functional, cell-based. The note with it: SK-OV-3, 72 h. The essentials: (§1)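 Cells in 96-well plates were exposed in triplicate to a concentration gradient of each agent at 37 °C for 72 h, and growth was then measured by sulforhodamine B staining. IC50 is the concentration giving 50% growth inhibition relative to untreated control cells, calculated by the logit method.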

The next assay has as its system PC-3. In words: Cytotoxicity against human PC3 cells after 72 hrs by sulforhodamine B assay. Particulars: PC-3, 72 h. Type of assay: functional, cell-based. An outline of the steps: as §1

Turning to `CC(C)[C@]12O[C@H]1[C@@H]1O[C@]13[C@]1(O[C@H]1C[C@H]1C4=C(CC[C@@]13C)C(=O)OC4)[C@]21CN(c2ccc3c(cnn3CCN3CCOCC3)c2)CO1`, the figures for the IC50 with SK-OV-3 and in the assay on PC-3 were 152 nM and 253 nM, respectively. In the same order, the values of `CC(C)[C@]12O[C@H]1[C@@H]1O[C@]13[C@]1(O[C@H]1C[C@H]1C4=C(CC[C@@]13C)C(=O)OC4)[C@]2(O)Cn1cc(C2CC2)nn1` are greater than 10000 nM and greater than 10000 nM. The matching figures for `COC(=O)c1cn(C[C@@]2(O)[C@]34O[C@H]3C[C@H]3C5=C(CC[C@]3(C)[C@@]43O[C@H]3[C@@H]3O[C@@]32C(C)C)C(=O)OC5)nn1`: greater than 10000 nM and greater than 10000 nM. The matching figures for `CC(C)[C@]12O[C@H]1[C@@H]1O[C@]13[C@]1(O[C@H]1C[C@H]1C4=C(CC[C@@]13C)C(=O)OC4)[C@]2(O)Cn1cc(-c2ccccc2)nn1`: greater than 10000 nM and greater than 10000 nM. Regarding `CC(C)[C@]12O[C@H]1[C@@H]1O[C@]13[C@]1(O[C@H]1C[C@H]1C4=C(CC[C@@]13C)C(=O)OC4)[C@]2(O)CNc1cccnc1`, the IC50 was 745 nM in the assay with SK-OV-3 and 2810 nM in the assay with PC-3.

For the molecule `CC(C)[C@]12O[C@H]1[C@@H]1O[C@]13[C@]1(O[C@H]1C[C@H]1C4=C(CC[C@@]13C)C(=O)OC4)[C@]2(O)CNc1cccc2[nH]ccc12`, the IC50 in the assay on SK-OV-3 amounted to 53.8 nM; in the assay on PC-3 it was 97.8 nM. The matching figures for `CC(C)[C@]12O[C@H]1[C@@H]1O[C@]13[C@]1(O[C@H]1C[C@H]1C4=C(CC[C@@]13C)C(=O)OC4)[C@]2(O)CNc1ccc2[nH]ncc2c1`: 17.4 nM and 25.3 nM. In the same order, the values of `CC(C)[C@]12O[C@H]1[C@@H]1O[C@]13[C@]1(O[C@H]1C[C@H]1C4=C(CC[C@@]13C)C(=O)OC4)[C@]2(O)CNc1ccc2cn[nH]c2c1` are 49 nM and 188 nM. In the same order, the values of `CC(C)[C@]12O[C@H]1[C@@H]1O[C@]13[C@]1(O[C@H]1C[C@H]1C4=C(CC[C@@]13C)C(=O)OC4)[C@]2(O)CNc1ccc2c(cnn2C)c1` are 15 nM and 132 nM. In the case of `CC(C)[C@]12O[C@H]1[C@@H]1O[C@]13[C@]1(O[C@H]1C[C@H]1C4=C(CC[C@@]13C)C(=O)OC4)[C@]2(O)CNc1ccc2nn(C)cc2c1`, the IC50 in the assay with SK-OV-3 came to 22.3 nM; in the assay with PC-3, 97 nM. Take `COC(=O)n1ncc2cc(NC[C@@]3(O)[C@]45O[C@H]4C[C@H]4C6=C(CC[C@]4(C)[C@@]54O[C@H]4[C@@H]4O[C@@]43C(C)C)C(=O)OC6)ccc21`: the IC50 came to 102 nM with SK-OV-3 and 188 nM in the assay with PC-3. The matching figures for `COC(=O)c1n[nH]c2ccc(NC[C@@]3(O)[C@]45O[C@H]4C[C@H]4C6=C(CC[C@]4(C)[C@@]54O[C@H]4[C@@H]4O[C@@]43C(C)C)C(=O)OC6)cc12`: 35.8 nM and 264 nM. Turning to `CC(C)[C@]12O[C@H]1[C@@H]1O[C@]13[C@]1(O[C@H]1C[C@H]1C4=C(CC[C@@]13C)C(=O)OC4)[C@]2(O)CNc1ccc2c(cnn2CCN2CCOCC2)c1`, the IC50 came out at 36.4 nM with SK-OV-3 and 36.6 nM in the assay on PC-3. Regarding `CC(C)[C@]12O[C@H]1[C@@H]1O[C@]13[C@]1(O[C@H]1C[C@H]1C4=C(CC[C@@]13C)C(=O)OC4)[C@]2(O)CNc1ccc2nn(CCN3CCOCC3)cc2c1`, the IC50 was found to be 77 nM in the assay on SK-OV-3 and 40.8 nM with PC-3. The matching figures for `CC(C)[C@]12O[C@H]1[C@@H]1O[C@]13[C@]1(O[C@H]1C[C@H]1C4=C(CC[C@@]13C)C(=O)OC4)[C@]2(O)CNc1ccc2nn(CCN3CCCCC3)cc2c1`: 99 nM and 66.1 nM. `CC(C)[C@]12O[C@H]1[C@@H]1O[C@]13[C@]1(O[C@H]1C[C@H]1C4=C(CC[C@@]13C)C(=O)OC4)[C@]2(O)CNc1ccc2c(c1)CC(=O)N2`: the IC50 in the assay on SK-OV-3 stood at 38.4 nM; with PC-3, 54.1 nM. The matching figures for `CC(C)[C@]12O[C@H]1[C@@H]1O[C@]13[C@]1(O[C@H]1C[C@H]1C4=C(CC[C@@]13C)C(=O)OC4)[C@]2(O)CNc1ccc2c(c1)C(C)(C)C(=O)N2C`: 11.7 nM and 84.9 nM. For the molecule `CC(C)[C@]12O[C@H]1[C@@H]1O[C@]13[C@]1(O[C@H]1C[C@H]1C4=C(CC[C@@]13C)C(=O)OC4)[C@]2(O)CNc1ccc2ncccc2c1`, the IC50 came to 85 nM in the assay on SK-OV-3 and 452 nM in the assay with PC-3. In the same order, the values of `CC(C)[C@]12O[C@H]1[C@@H]1O[C@]13[C@]1(O[C@H]1C[C@H]1C4=C(CC[C@@]13C)C(=O)OC4)[C@]2(O)CNc1ccc2nccnc2c1` are 369 nM and 157 nM. Take `CC(C)[C@]12O[C@H]1[C@@H]1O[C@]13[C@]1(O[C@H]1C[C@H]1C4=C(CC[C@@]13C)C(=O)OC4)[C@]2(O)CNc1ccc2ncncc2c1`: the IC50 amounted to 274 nM in the assay with SK-OV-3 and 781 nM with PC-3. On to `CC(C)[C@]12O[C@H]1[C@@H]1O[C@]13[C@]1(O[C@H]1C[C@H]1C4=C(CC[C@@]13C)C(=O)OC4)[C@]2(O)CNc1ccc2oc(=O)ccc2c1`, for which the IC50 in the assay with SK-OV-3 stood at 87.2 nM; with PC-3, 353 nM. Turning to `CC(C)[C@]12O[C@H]1[C@@H]1O[C@]13[C@]1(O[C@H]1C[C@H]1C4=C(CC[C@@]13C)C(=O)OC4)[C@]2(O)CNc1ccc2occc(=O)c2c1`, the figures for the IC50 in the assay with SK-OV-3 and in the assay on PC-3 were 368 nM and 341 nM, respectively. On to `CC(C)[C@]12O[C@H]1[C@@H]1O[C@]13[C@]1(O[C@H]1C[C@H]1C4=C(CC[C@@]13C)C(=O)OC4)[C@]2(O)CNc1ccc2c(c1)C(=O)CCO2`, for which the IC50 in the assay with SK-OV-3 was determined as 32.1 nM; with PC-3 it was 172 nM. Consider `CC(C)[C@]12O[C@H]1[C@@H]1O[C@]13[C@]1(O[C@H]1C[C@H]1C4=C(CC[C@@]13C)C(=O)OC4)[C@]2(O)CNc1ccc2c(c1)CC(=O)O2`, for which the IC50 amounted to 12.5 nM in the assay with SK-OV-3 and 67.9 nM with PC-3.

Take `CC(C)[C@]12O[C@H]1[C@@H]1O[C@]13[C@]1(O[C@H]1C[C@H]1C4=C(CC[C@@]13C)C(=O)OC4)[C@]21CN(c2ccc3c(cnn3C)c2)CO1`: the values for the IC50 in the assay with SK-OV-3 and with PC-3 were 79.7 nM and 365 nM, respectively. For the molecule `CC(C)[C@]12O[C@H]1[C@@H]1O[C@]13[C@]1(O[C@H]1C[C@H]1C4=C(CC[C@@]13C)C(=O)OC4)[C@H]2O` [EPITRIPTOIIDE], in the assay on PC-3, half-maximal inhibition (IC50) required 1320 nM.
